Test results published in ChEMBL document CHEMBL1142063, “Synthesis of omeprazole analogues and evaluation of these as potential inhibitors of the multidrug efflux pump NorA of Staphylococcus aureus” (2007).

Tests used:
[1] = system: Staphylococcus aureus; assay: Increase in 5 ug moxifloxacin antibacterial activity against Staphylococcus aureus SA1199B mutant overexpressing NorA at 128 ug/ml by disk diffusion method; assay type: functional
Outline: (§1)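 Agar diffusion on Mueller-Hinton agar (adjusted to 20 μg/ml Ca²⁺ and 10 μg/ml Mg²⁺), used plain or with the efflux inhibitor incorporated at the stated concentration. Disks were 5 μg for the fluoroquinolones and 30 μg for chloramphenicol. Plates were incubated overnight at 37°C, and inhibition zone diameters were measured. Values are means of at least three independent experiments.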

[2] = system: Staphylococcus aureus; assay: Antibacterial activity against Staphylococcus aureus; assay type: functional
Outline: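 Tube broth dilution MIC against SA-1199 and NorA-overproducing SA-1199B in Mueller-Hinton broth with 20 μg/ml Ca²⁺ and 10 μg/ml Mg²⁺. Inoculum was a 4–5 h 37°C culture diluted 1/10 (≈10⁶ CFU/ml). Compound range was 512 to 1 μg/ml, dissolved in DMSO (final ≤4%).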

[3] = system: Staphylococcus aureus; assay: Increase in 5 ug levofloxacin antibacterial activity against Staphylococcus aureus SA1199B mutant overexpressing NorA at 128 ug/ml by disk diffusion method; assay type: functional; outline: as §1
[4] = system: Staphylococcus aureus; assay: Increase in 2 ug/ml Norfloxacin antibacterial activity against wild type Staphylococcus aureus SA1199 at 128 ug/ml by checker board method; assay type: functional
[5] = system: Staphylococcus aureus; assay: Increase in 64 ug/ml Norfloxacin antibacterial activity against Staphylococcus aureus SA1199B mutant overexpressing NorA at 128 ug/ml by checker board method; assay type: functional
[6] = system: Staphylococcus aureus; assay: Increase in 5 ug ciprofloxacin antibacterial activity against Staphylococcus aureus SA1199B mutant overexpressing NorA at 128 ug/ml by disk diffusion method; assay type: functional; outline: as §1
[7] = system: Staphylococcus aureus; assay: Increase in 30 ug chloramphenicol antibacterial activity against Staphylococcus aureus SA1199B mutant overexpressing NorA at 128 ug/ml by disk diffusion method; assay type: functional; outline: as §1
[8] = system: Staphylococcus aureus; assay: Increase in 5 ug sparfloxacin antibacterial activity against Staphylococcus aureus SA1199B mutant overexpressing NorA at 128 ug/ml by disk diffusion method; assay type: functional; outline: as §1
[9] = system: Staphylococcus aureus; assay: Increase in 5 ug Norfloxacin antibacterial activity against Staphylococcus aureus SA1199B mutant overexpressing NorA at 128 ug/ml by disk diffusion method; assay type: functional; outline: as §1
[10] = system: Staphylococcus aureus; assay: Increase in 5 ug ofloxacin antibacterial activity against Staphylococcus aureus SA1199B mutant overexpressing NorA at 128 ug/ml by disk diffusion method; assay type: functional; outline: as §1
[11] = system: Staphylococcus aureus; assay: Antibacterial activity against Staphylococcus aureus SA1199B overexpressing NorA at 5 ug by disk diffusion method; assay type: functional; details: read-out: IZ; outline: as §1
[12] = system: Staphylococcus aureus; assay: Increase in 16 ug/ml Norfloxacin accumulation in Staphylococcus aureus SA1199B mutant overexpressing NorA measured per mg of cell protein at 128 ug/ml after 5 mins; assay type: functional, organism-based
Outline: (§2)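 SA-1199B was grown to mid-exponential phase in MH broth (4–5 h, 37°C, shaken), then washed and resuspended in 50 mM sodium phosphate, pH 7.0. Cells got norfloxacin at one-quarter MIC, alone or with inhibitor at 128 μg/ml. At 5–20 min, cells were spun through silicone-paraffin oil into orthophosphoric acid. Norfloxacin was measured by HPLC fluorescence (ex 240/[…]) as ng/mg BCA protein. Means of triplicate experiments.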

[13] = system: Staphylococcus aureus; assay: Increase in 16 ug/ml Norfloxacin accumulation in Staphylococcus aureus SA1199B mutant overexpressing NorA at 128 ug/ml after 20 mins; assay type: functional; outline: as §2
[14] = system: Staphylococcus aureus; assay: Increase in 16 ug/ml Norfloxacin accumulation in wild type Staphylococcus aureus SA1199 at 128 ug/ml after 20 mins; assay type: functional
Outline: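 Mid-exponential SA-1199 cells were washed and resuspended in 50 mM sodium phosphate, pH 7.0. They were exposed at time zero to norfloxacin at one-quarter MIC, alone or with EPI at 128 μg/ml. At 5–20 min, cells were spun through silicone-paraffin oil into orthophosphoric acid. Lysate norfloxacin was measured by C18 HPLC with fluorescence detection (ex 240, em 280 nm) and normalized to BCA protein (ng/mg). Triplicate experiments, mean reported.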

[15] = system: Staphylococcus aureus; assay: Increase in 16 ug/ml Norfloxacin accumulation in Staphylococcus aureus SA1199B mutant overexpressing NorA measured per milligram of cell protein at 128 ug/ml after 20 mins; assay type: functional, organism-based; outline: as §2

SMILES	inhibition zone (IZ) [1] [mm]	MIC [2] [µg/mL]	inhibition zone (IZ) [3] [mm]	MIC [4] [µg/mL]	MIC [5] [µg/mL]	inhibition zone (IZ) [6] [mm]	inhibition zone (IZ) [7] [mm]	inhibition zone (IZ) [8] [mm]	inhibition zone (IZ) [9] [mm]	inhibition zone (IZ) [10] [mm]	zone of inhibition at 5 µg/disc [11] [mm]	Drug uptake [12] [ng/mg]	Activity [13] [%]	Activity [14] [%]	Drug uptake [15] [ng/mg]
Cn1ccnc1[S+]([O-])Cc1nc2ccccc2n2cccc12 (centres undefined)	27	> 512	22	2	32	14	25	27	6	19	–	–	–	–	–
COc1c(N2C[C@@H]3CCCN[C@@H]3C2)c(F)cc2c(=O)c(C(=O)O)cn(C3CC3)c12 [MOXIFLOXACIN]	–	–	–	–	–	–	–	–	–	–	27	–	–	–	–
COc1ccc2[nH]c([S+]([O-])Cc3nc4ccccc4n4cccc34)nc2c1 (centres undefined)	28	> 512	24	1	8	24	26	27	15	25	–	270	40	10	400
COc1ccc2c(c1)nc(C[S+]([O-])c1nc3ccccc3[nH]1)c1cccn12 (centres undefined)	28	> 512	24	1	8	22	26	28	13	25	–	270	40	10	400
[O-][S+](Cc1nc2ccccc2n2cccc12)c1ccccn1 (centres undefined)	27	> 512	22	2	32	17	25	27	6	20	–	–	–	–	–
COc1ccc2[nH]c([S+]([O-])Cc3nc4cc(OC)ccc4n4cccc34)nc2c1 (centres undefined)	28	> 512	24	1	8	24	27	29	16	25	–	270	40	10	400
[O-][S+](Cc1nc2ccccc2n2cccc12)c1nc2ccccc2[nH]1 (centres undefined)	28	> 512	24	1	16	19	25	28	10	23	–	270	40	10	400
COc1ccc2[nH]c([S+]([O-])Cc3nc4ccc(Cl)cc4n4cccc34)nc2c1 (centres undefined)	27	> 512	23	1	16	19	25	27	10	21	–	270	40	10	400
[O-][S+](Cc1nc2ccccc2n2cccc12)c1ncc[nH]1 (centres undefined)	27	> 512	22	2	32	15	25	27	6	19	–	–	–	–	–
O=C(O)c1cn(C2CC2)c2cc(N3CCNCC3)c(F)cc2c1=O [CIPROFLOXACIN]	–	–	–	–	–	–	–	–	–	–	13	–	–	–	–
Cn1c([S+]([O-])Cc2nc3ccccc3n3cccc23)nc2ccccc21 (centres undefined)	27	> 512	23	2	32	15	25	27	6	20	–	–	–	–	–
CCn1cc(C(=O)O)c(=O)c2cc(F)c(N3CCNCC3)cc21 [NORFLOXACIN]	–	–	–	–	–	–	–	–	–	–	27	–	–	–	–
CC1COc2c(N3CCN(C)CC3)c(F)cc3c(=O)c(C(=O)O)cn1c23 (centres undefined) [OFLOXACIN]	–	–	–	–	–	–	–	–	–	–	27	–	–	–	–
COc1ccc2c(c1)nc([S+]([O-])Cc1nc3ccccc3n3cccc13)c1cccn12 (centres undefined)	27	> 512	22	2	32	17	25	27	6	19	–	–	–	–	–
